Active and inactive are the calls of the source. The calls are words filed in the database; no cut-off is given here.
Tests used:
[1] = system: Mus musculus; assay: Protection against duct ligation-induced mouse assessed as low dead cells at 1 mg/kg, ip administration daily for 10 days by TUNEL staining; type: functional, organism-based; conditions: Liver, time 10.0 day
[2] = target: Serine/threonine-protein kinase tousled-like 1 (Homo sapiens) (UniProt Q9UKI8); assay: Inhibition of TLK1 (unknown origin) assessed as remaining activity at 1 uM by Kinome scan method relative to control
[3] = target: T1, Serine/threonine-protein kinase 3 (Homo sapiens, UniProt Q13188); assay: Inhibition of recombinant His-tagged full-length MST2 (unknown origin) expressing in Escherichia coli assessed as MOB1a phosphorylation level incubated for 30 min in the presence of 300 uM ATP by immunoblot analysis
T1 sequence (Q13188 whole entry): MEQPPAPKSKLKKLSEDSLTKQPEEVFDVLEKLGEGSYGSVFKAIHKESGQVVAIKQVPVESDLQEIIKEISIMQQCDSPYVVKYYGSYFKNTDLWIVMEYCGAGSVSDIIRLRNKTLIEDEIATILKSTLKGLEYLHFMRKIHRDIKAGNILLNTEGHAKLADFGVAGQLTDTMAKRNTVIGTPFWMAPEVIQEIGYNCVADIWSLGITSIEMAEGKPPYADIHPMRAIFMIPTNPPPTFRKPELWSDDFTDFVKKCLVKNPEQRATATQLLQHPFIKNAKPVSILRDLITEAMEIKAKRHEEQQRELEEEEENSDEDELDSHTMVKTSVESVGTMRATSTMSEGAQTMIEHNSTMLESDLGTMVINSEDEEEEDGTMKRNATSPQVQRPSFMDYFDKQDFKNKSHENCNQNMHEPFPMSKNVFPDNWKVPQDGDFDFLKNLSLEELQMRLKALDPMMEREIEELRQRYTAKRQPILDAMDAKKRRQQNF

[4] = target: Serine/threonine-protein kinase ICK (Homo sapiens) (UniProt Q9UPZ9); assay: Inhibition of ICK (unknown origin) assessed as remaining activity at 1 uM by Kinome scan method relative to control
[5] = target: Serine/threonine-protein kinase Nek3 (Homo sapiens) (UniProt P51956); assay: Inhibition of NEK3 (unknown origin) assessed as remaining activity at 1 uM by Kinome scan method relative to control
[6] = target: Serine/threonine-protein kinase TAO3 (Homo sapiens) (UniProt Q9H2K8); assay: Inhibition of TAOK3 (unknown origin) assessed as remaining activity at 1 uM by Kinome scan method relative to control
[7] = Acute toxicity in wild-type mouse assessed as low level in oval cell expansion by at 1 mg/kg,ip administrated daily for 2 months by immunohistochemical staining; type: organism-based; conditions: in vivo, 1460 h
[8] = system: Proto-oncogene tyrosine-protein kinase receptor Ret (Homo sapiens), P07949 [V804M]; assay: Inhibition of RET V804M (unknown origin) assessed as remaining activity at 1 uM by Kinome scan method relative to control
[9] = system: eIF-2-alpha kinase GCN2 (Homo sapiens), Q9P2K8 [S808G]; assay: Inhibition of GCN2 S808G mutant kinase domain 2 (unknown origin) assessed as remaining activity at 1 uM by Kinome scan method relative to control
[10] = target: Tyrosine-protein kinase Fgr (Homo sapiens) (UniProt P09769); assay: Inhibition of FGR (unknown origin) assessed as remaining activity at 1 uM by Kinome scan method relative to control
[11] = target: Ribosomal protein S6 kinase alpha-1 (Homo sapiens) (UniProt Q15418); assay: Inhibition of N-terminal kinase domain RSK1 (unknown origin) assessed as remaining activity at 1 uM by Kinome scan method relative to control
[12] = target: Death-associated protein kinase 3 (Homo sapiens) (UniProt O43293); assay: Inhibition of DAPK3 (unknown origin) assessed as remaining activity at 1 uM by Kinome scan method relative to control
Method in brief: (§1)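 Active-site-dependent competition-binding profiling (KINOMEscan) at 1 μM against a 468-kinase panel; compound supplied from a 10 mM DMSO stock. Read-out is ctrl% = (test signal − positive control signal)/(negative control signal − positive control signal) × 100. DMSO is the negative control (100%) and a control compound the positive control (0%). Lower ctrl% means tighter binding.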

[13] = target: Mitogen-activated protein kinase 8 (Homo sapiens) (UniProt P45983); assay: Inhibition of JNK1 (unknown origin) assessed as remaining activity at 1 uM by Kinome scan method relative to control
[14] = target: Tyrosine-protein kinase ITK/TSK (Homo sapiens) (UniProt Q08881); assay: Inhibition of ITK (unknown origin) assessed as remaining activity at 1 uM by Kinome scan method relative to control
[15] = target: Activin receptor type-1B (Homo sapiens) (UniProt P36896); assay: Inhibition of ACVR1B (unknown origin) assessed as remaining activity at 1 uM by Kinome scan method relative to control
Method in brief: (§2)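 Active-site-dependent competition-binding (KINOMEscan) panel of 468 kinases, test compound at 1 μM (from a 10 mM DMSO stock). Read-out is ctrl% = (test signal − positive control signal)/(negative control signal − positive control signal) × 100. DMSO is the negative control (100%) and a control compound is the positive control (0%). Lower ctrl% means tighter binding.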

[16] = system: Tyrosine-protein kinase ABL1 (Homo sapiens), P00519 [T315I]; assay: Inhibition of ABL1 T315I mutant (unknown origin) assessed as remaining activity at 1 uM by Kinome scan method relative to control; method in brief: as §2
[17] = Binding affinity to phosphorylated ABL1 T315I mutant (unknown origin) assessed as dissociation constant; set-up: species or system Homo sapiens
[18] = target: Casein kinase II subunit alpha (Homo sapiens) (UniProt P68400); assay: Inhibition of CSNK2A1 (unknown origin) assessed as remaining activity at 1 uM by Kinome scan method relative to control; method in brief: as §1
[19] = Tmax in male Sprague-Dawley rat at 5 mg/kg, iv measured for 24 hrs by LC-MS/MS analysis; type: ADME, organism-based; conditions: in vivo
[20] = target: Homeodomain-interacting protein kinase 4 (Homo sapiens) (UniProt Q8NE63); assay: Inhibition of HIPK4 (unknown origin) assessed as remaining activity at 1 uM by Kinome scan method relative to control
[21] = target: Phosphatidylinositol 4,5-bisphosphate 3-kinase catalytic subunit alpha isoform (Homo sapiens, UniProt P42336, H1047L); assay: Binding affinity to PIK3CA H1047L mutant (unknown origin) assessed as dissociation constant
[22] = target: Cyclin-dependent kinase-like 1 (Homo sapiens) (UniProt Q00532); assay: Inhibition of CDKL1 (unknown origin) assessed as remaining activity at 1 uM by Kinome scan method relative to control; method in brief: as §1
[23] = target: Tyrosine-protein kinase Blk (Homo sapiens) (UniProt P51451); assay: Inhibition of BLK (unknown origin) assessed as remaining activity at 1 uM by Kinome scan method relative to control; method in brief: as §2
[24] = system: Receptor-type tyrosine-protein kinase FLT3 (Homo sapiens), P36888 [UNDEFINED MUTATION]; assay: Inhibition of FLT3 […]/D835V mutant (unknown origin) assessed as remaining activity at 1 uM by Kinome scan method relative to control
[25] = target: Serine/threonine-protein kinase Nek10 (Homo sapiens) (UniProt Q6ZWH5); assay: Inhibition of NEK10 (unknown origin) assessed as remaining activity at 1 uM by Kinome scan method relative to control

Casein kinase II subunit alpha (Homo sapiens), sequence (P68400 whole entry, looked up): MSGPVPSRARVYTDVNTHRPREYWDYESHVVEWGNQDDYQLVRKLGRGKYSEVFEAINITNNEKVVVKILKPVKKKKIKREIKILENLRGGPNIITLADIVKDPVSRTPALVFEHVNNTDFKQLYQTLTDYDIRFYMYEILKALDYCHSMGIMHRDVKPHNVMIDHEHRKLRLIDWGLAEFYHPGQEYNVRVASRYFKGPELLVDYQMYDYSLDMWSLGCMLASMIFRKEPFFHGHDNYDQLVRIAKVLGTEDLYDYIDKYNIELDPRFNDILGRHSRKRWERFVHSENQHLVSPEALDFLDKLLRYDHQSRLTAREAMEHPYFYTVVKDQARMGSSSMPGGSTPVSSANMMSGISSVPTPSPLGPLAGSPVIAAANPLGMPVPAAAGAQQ
Activin receptor type-1B (Homo sapiens), sequence (P36896 whole entry): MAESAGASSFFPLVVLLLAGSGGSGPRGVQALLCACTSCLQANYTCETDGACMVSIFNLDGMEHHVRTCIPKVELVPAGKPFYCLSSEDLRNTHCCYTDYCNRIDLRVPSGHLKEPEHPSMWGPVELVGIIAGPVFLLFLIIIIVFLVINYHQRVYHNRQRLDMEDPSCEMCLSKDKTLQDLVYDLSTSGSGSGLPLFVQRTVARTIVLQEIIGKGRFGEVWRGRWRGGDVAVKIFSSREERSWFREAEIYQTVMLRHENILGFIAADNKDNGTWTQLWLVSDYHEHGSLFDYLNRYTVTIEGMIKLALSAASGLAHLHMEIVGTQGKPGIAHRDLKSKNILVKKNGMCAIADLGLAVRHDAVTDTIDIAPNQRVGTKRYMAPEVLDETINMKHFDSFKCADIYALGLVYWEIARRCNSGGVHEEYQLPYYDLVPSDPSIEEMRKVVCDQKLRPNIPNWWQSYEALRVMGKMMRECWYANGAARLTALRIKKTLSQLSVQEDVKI
Tyrosine-protein kinase ITK/TSK (Homo sapiens), sequence (Q08881 whole entry): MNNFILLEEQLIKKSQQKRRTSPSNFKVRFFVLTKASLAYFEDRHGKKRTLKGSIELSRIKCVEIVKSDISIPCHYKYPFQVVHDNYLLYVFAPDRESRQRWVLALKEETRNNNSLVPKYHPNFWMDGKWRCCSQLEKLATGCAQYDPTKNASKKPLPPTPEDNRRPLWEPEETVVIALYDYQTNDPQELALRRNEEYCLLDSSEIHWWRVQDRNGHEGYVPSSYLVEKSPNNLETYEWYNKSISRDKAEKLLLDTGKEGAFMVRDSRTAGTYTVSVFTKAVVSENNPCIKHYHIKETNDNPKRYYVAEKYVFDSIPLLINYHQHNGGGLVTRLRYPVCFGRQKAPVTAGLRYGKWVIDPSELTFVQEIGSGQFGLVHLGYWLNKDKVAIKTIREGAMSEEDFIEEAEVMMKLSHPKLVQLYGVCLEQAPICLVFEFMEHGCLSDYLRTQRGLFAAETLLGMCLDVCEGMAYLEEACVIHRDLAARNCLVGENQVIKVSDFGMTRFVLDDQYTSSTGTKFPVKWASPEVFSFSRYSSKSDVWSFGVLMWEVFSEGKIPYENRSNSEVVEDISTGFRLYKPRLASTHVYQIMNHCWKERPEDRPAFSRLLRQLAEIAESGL
Serine/threonine-protein kinase Nek3 (Homo sapiens), sequence (P51956 whole entry): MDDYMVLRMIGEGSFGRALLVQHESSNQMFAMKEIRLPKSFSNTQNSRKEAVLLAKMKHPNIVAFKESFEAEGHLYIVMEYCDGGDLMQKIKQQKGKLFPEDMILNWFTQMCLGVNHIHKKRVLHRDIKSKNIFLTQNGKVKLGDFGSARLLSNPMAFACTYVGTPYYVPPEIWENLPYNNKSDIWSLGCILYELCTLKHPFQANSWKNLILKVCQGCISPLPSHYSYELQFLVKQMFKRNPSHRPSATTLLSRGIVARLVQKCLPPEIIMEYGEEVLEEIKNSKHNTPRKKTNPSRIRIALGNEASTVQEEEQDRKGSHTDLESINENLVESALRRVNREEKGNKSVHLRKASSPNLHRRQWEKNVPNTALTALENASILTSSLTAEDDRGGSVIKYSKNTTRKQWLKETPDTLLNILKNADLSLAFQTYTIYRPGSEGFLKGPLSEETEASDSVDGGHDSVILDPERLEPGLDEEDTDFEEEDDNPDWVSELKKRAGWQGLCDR
Homeodomain-interacting protein kinase 4 (Homo sapiens), sequence (Q8NE63 whole entry, canonical isoform): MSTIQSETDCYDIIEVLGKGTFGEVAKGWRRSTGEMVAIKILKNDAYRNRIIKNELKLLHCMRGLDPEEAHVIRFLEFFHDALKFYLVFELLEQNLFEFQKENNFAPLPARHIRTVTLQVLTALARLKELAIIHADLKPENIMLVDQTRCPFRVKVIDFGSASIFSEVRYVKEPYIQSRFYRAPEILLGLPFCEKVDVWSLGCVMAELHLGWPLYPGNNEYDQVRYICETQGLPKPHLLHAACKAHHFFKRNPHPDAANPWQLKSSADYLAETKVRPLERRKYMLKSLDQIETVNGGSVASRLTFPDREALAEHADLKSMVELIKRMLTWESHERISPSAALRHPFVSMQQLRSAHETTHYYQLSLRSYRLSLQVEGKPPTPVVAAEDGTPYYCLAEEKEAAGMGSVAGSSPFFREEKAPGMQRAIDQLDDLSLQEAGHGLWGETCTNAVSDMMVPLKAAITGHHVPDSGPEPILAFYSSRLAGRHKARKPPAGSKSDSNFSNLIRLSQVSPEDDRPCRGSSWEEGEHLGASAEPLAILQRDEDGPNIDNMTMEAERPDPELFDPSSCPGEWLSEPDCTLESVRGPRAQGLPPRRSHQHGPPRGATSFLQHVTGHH
Proto-oncogene tyrosine-protein kinase receptor Ret (Homo sapiens), P07949 [V804M], sequence (P07949 whole entry V804M, the tested form may be a part): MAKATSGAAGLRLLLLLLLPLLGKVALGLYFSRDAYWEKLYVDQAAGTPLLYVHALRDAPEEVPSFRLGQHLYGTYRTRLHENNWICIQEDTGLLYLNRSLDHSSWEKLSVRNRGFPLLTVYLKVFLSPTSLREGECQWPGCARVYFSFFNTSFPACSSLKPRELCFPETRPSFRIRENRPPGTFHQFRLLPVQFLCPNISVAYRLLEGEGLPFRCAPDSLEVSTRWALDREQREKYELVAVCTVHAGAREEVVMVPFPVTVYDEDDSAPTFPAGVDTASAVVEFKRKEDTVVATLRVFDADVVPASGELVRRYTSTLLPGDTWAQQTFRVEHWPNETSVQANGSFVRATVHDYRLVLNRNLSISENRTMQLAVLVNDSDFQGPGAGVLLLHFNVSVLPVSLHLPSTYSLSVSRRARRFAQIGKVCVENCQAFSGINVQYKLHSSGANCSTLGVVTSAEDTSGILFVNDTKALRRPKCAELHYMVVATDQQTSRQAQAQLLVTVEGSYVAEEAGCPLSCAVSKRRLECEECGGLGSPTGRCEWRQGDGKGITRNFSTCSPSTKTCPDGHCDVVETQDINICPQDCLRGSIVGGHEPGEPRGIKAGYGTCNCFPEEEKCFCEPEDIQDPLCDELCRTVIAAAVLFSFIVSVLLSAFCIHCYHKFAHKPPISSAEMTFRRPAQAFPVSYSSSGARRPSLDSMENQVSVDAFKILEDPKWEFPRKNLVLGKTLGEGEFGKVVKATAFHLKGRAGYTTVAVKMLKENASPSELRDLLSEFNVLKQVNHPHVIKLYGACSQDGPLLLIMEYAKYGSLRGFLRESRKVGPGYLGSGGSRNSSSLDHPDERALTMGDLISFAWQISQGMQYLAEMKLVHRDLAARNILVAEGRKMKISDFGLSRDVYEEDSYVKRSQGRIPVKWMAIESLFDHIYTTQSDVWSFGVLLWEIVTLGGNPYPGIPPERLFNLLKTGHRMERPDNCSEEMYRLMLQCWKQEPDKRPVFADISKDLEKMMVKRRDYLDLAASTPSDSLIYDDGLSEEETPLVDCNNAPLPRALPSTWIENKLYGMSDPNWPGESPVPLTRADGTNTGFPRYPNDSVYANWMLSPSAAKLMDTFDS
Ribosomal protein S6 kinase alpha-1 (Homo sapiens), sequence (Q15418 whole entry, the tested form may be a part): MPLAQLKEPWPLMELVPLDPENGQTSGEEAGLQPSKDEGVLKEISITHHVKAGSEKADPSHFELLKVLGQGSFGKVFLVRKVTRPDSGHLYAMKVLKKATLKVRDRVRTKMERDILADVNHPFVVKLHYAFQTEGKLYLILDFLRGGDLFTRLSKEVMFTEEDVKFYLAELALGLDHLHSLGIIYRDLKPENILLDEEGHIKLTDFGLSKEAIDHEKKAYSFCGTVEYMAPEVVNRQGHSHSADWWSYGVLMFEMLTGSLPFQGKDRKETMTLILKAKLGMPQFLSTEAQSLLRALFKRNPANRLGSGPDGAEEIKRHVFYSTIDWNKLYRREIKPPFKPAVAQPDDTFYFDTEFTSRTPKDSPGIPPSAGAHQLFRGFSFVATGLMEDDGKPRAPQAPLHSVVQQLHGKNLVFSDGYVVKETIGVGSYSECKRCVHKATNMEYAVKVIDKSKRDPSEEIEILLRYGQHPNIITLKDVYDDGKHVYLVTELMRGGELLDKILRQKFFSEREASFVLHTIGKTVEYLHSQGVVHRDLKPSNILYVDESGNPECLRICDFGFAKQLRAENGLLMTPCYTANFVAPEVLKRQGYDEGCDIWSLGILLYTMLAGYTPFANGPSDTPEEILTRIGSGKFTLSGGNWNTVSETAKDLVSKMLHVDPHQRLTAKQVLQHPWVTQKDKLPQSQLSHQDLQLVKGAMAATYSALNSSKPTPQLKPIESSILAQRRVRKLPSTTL
Tyrosine-protein kinase Fgr (Homo sapiens), sequence (P09769 2-529 limits assumed): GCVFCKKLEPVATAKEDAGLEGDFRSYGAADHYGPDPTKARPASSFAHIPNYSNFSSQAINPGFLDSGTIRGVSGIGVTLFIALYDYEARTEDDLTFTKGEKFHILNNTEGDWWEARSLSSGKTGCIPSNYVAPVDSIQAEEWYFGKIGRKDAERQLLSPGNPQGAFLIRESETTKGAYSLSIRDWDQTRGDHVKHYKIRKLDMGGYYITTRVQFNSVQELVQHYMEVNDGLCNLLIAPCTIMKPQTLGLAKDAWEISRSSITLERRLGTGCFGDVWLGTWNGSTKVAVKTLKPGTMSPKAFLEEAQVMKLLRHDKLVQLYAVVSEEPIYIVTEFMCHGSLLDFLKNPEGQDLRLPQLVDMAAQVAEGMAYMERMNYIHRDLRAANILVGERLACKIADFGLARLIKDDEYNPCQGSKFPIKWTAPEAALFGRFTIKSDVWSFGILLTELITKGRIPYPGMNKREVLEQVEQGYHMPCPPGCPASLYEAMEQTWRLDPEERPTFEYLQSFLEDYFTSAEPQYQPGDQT

Q: With `CN1C(=O)c2sccc2N(C)c2nc(Nc3ccc(S(N)(=O)=O)cc3)ncc21` as the compound, how does the Activity [1] read?
A: Its Activity is “Active”.

Q: What about the Activity [2] of the same compound?
A: Its Activity is 100%.

Q: And the IC50 [3]?
A: Its IC50 is 1500 nM.

Q: What about the Activity [4] of the same compound?
A: Its Activity is 62%.

Q: And the Activity [5]?
A: Its Activity is 66%.

Q: What about the Activity [6] of the same compound?
A: Its Activity is 4.5%.

Q: And the Activity [7]?
A: Its Activity is “Toxic”.

Q: And the Activity [8]?
A: Its Activity is 92%.

Q: And the Activity [9]?
A: Its Activity is 100%.

Q: What about the Activity [10] of the same compound?
A: The Activity was 56%.

Q: What about the Activity [11] of the same compound?
A: The Activity was 91%.

Q: What about the Activity [12] of the same compound?
A: The Activity was 94%.

Q: And the Activity [13]?
A: The Activity was 81%.

Q: What about the Activity [14] of the same compound?
A: Its Activity is 97%.

Q: What about the Activity [15] of the same compound?
A: Its Activity is 76%.

Q: And the Activity [16]?
A: Its Activity is 15%.

Q: What about the Kd [17] of the same compound?
A: The Kd was 14 nM.

Q: What about the Activity [18] of the same compound?
A: The Activity was 94%.

Q: And the Tmax [19]?
A: Its Tmax is 4.98 min.

Q: What about the Activity [20] of the same compound?
A: The Activity was 94%.

Q: And the Kd [21]?
A: The Kd was 34 nM.

Q: And the Activity [22]?
A: Its Activity is 100%.

Q: What about the Activity [23] of the same compound?
A: Its Activity is 96%.

Q: And the Activity [24]?
A: Its Activity is 27%.

Q: And the Activity [25]?
A: The Activity was 70%.
